In PubChem BioAssay:
Unmarked numbers belong to inactive results. Results filed as inconclusive are left out. Calls of active or inactive are those of the source.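 How the source made its calls, unless noted: active means RAM network inhibition above 8.4% in each of two replicates, 3 SD over the compound average; inconclusive means above 8.4% inhibition in only one replicate; inactive means 8.4% inhibition or less in each replicate.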

Experiments:
[1] = OD615 S. cerevisiae growth inhibition, permissive medium, pilot counter-assay, permissive growth control for S. cerevisiae lifespan shortening project (AID 705;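 active means growth inhibition above 25% in both replicates, a cutoff set 3 SD above the mean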); details: OD615, 24 h, at 10 µM, active compounds read high
How it was run: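 assay system = Saccharomyces cerevisiae strain carrying genetically modified DeaD replicative-lifespan system | technique = absorbance (optical density) at 615 nm | buffer or medium = permissive raffinose/galactose medium | timing = cells pre-grown 4 h, then 24 h compound exposure, 30 °C humidified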

[2] = Restrictive medium S. cerevisiae growth inhibition, OD615, pilot screen of yeast lifespan reduction project, restrictive growth control (AID 706;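 active means growth inhibition above a set limit, 3 SD over mean compound inhibition, in both replicates, cut at about 43% in these data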;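 further: modified DeaD lifespan yeast strain shifted to restrictive glucose medium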); details: OD615, 48 h, at 10 µM, active compounds read high
How it was run: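 System: modified S. cerevisiae. Buffer or medium: CSMM-D glucose medium. Incubation: 4 h pre-growth plus 48 h compound exposure, 30 °C. Detection: absorbance (optical density) measured at 615 nm.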

[3] = viability gain of MRP-1-high H69AR cells under doxorubicin, pilot screen, MRP-1 activator project, CellTiter-Glo, duplicate (AID 807;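 active means viability increase at or above a cutoff of the median across tested compounds plus 3 SD, cut at about 8.5% in these data, passing the limit was not always enough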;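 further: compound pretreatment 18-22 h then 72 h combined with doxorubicin; 0% = doxorubicin alone and 100% = vehicle without doxorubicin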); details: H69AR viability with doxorubicin, CellTiter-Glo luminescence; at 10 µM; active compounds read high
[4] = growth suppression of beta-catenin knockout HCT116, pilot screen, human colon tumor cells (AID 823;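 active means cell viability at or below a set limit in both duplicate runs, the limit being the all-compound median minus 4 SD, cut at about 23% in these data, passing the limit was not always enough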;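 further: 0% = wells killed by 20 µM Hyamine and 100% = untreated DMSO cell wells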); details: CellTiter-Glo, 60 h, at 10 µM, active compounds read low
[5] = inhibitors of the yeast RAM network, pilot screen, dse1pr::URA3 reporter, 5-FOA selection (AID 869;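 active means inhibition over a set limit, the all-compound mean plus 3 SD, in both replicate runs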;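 further: 0% = DMSO wells with no growth and 100% = 10 µM 1-NA-PP1 with full growth; RAM network block rescues cells from 5-FOA so hits raise OD615 growth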); details: S. cerevisiae dse1pr::URA3 5-FOA growth, OD615, 2 d; at 10 µM; active compounds read high; strain carries analog-sensitive mutant Cbk1 kinase
[6] = RAM signaling pathway blockade in yeast – S. cerevisiae, Pdr1DBD-CYC8 efflux-inhibited sensitized strain, primary screen (AID 1298);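 further: 0% = DMSO untreated cells without growth and 100% = 10 µM 1-NA-PP1 full growth; higher means more yeast growth rescued from 5-FOA killing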; details: S. cerevisiae cbk1-as DSE1-URA3 strain, 5-FOA growth OD615, 2 d; at 50 µM; active compounds read high
[7] = growth suppression of PTEN-deleted HCT116, pilot screen, cell-based, HCT116 clonal line, CellTiter-Glo (AID 824;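 active means viability at or below 27.92% in each of two runs, the all-compound median minus 4 SD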;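 further: 0% = 20 µM Hyamine control and 100% = vehicle cell control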); details: 60 h, at 10 µM, active compounds read low

SMILES | growth inhibition [1] | growth inhibition [2] | viability increase [3] | viability [4] | inhibition [5] | RAM network inhibition [6] | viability [7]
CN(C)CCCNC(=O)CC(c1ccc(F)cc1)c1ccco1 (configuration not stated) | -28.8% | 0.42% | -2.97% | 77.9% | 0.69% | 5.45% | 
Cc1cc(NC(=O)c2ccc3c(c2)C(=O)N(C2CCCCC2)C3=O)no1 | -4.59% | -6.9% | -6.76% |  |  | 3.39% | 41.5%
CCCn1c(CN2CCN(c3cccc(Cl)c3)CC2)nc2c1c(=O)n(C)c(=O)n2C | -4.45% | -8.51% | -4.06% |  |  | 1.38% | 54%
CCc1ccc(-c2nc(CSCC(=O)N3CCN(c4ncccn4)CC3)c(C)o2)cc1 | -2.9% | -2.11% | -3.72% |  |  | 7.89% | 52.6%
CCS(=O)(=O)C(=C(Nc1ccc(OC)cc1)Nc1ccc(OC)cc1)S(=O)(=O)CC | -3.28% | 4.84% | -0.19% |  | 0.04% | 7.21% | 95.3%
CCc1nnc2n1N=C(c1ccc(-c3cc(Cl)ccc3Cl)o1)CS2 | 9.53% | 26.5% | -7.22% |  | 2.5% | 5.16% | 22.4% (active)
O=C(CNC(=O)c1ccco1)OCc1ccc(Cl)cc1 | -3.76% | 2.92% | -2.32% |  | 0.375% | 0.25% | 102%
COCCNC(=O)NC1(C(F)(F)F)Oc2ccc(Cl)cc2O1 (configuration not stated) | -0.985% | -0.285% | -4.63% |  | 0.43% | 5.07% | 41.9%
O=C(C1CC1)N1CCc2cc(Br)cc(S(=O)(=O)N3CCCCCC3)c21 | -4% | -6.99% | -3.17% |  | 1.66% | 5.99% | 82.1%
CCN(CC)C(=O)CSc1nsc(SCC(=O)N(CC)CC)c1C#N | -9.3% | 6.27% | -2.27% |  | 1.22% | 6.13% | 95.3%
Cc1ccc(C(=O)NCCNC(=O)CN2CCCC2)cc1 | -7.48% | 3.55% | -0.66% |  | 2.21% | 5.7% | 103%
O=C(CCCSc1nc2ccccc2s1)NCc1ccco1 | 1.82% | -1.56% | -2.85% |  | 1.28% | -0.82% | 86.3%
O=C(Nc1ccc(F)cc1)c1cc(S(=O)(=O)N2CCCCC2)cs1 | -4.36% | 5.66% | -2.46% |  | 2.75% | -0.1% | 61.1%
Cc1cc(OCCCCCNCCO)ccc1Cl | -5.31% | -3.71% | -4.62% |  | 2.05% | 1.6% | 78%
c1ccc(-c2noc(-c3cccnc3)n2)cc1 | 5.9% | 2.4% | -3.8% |  | -0.04% | 3.95% | 95.2%
COC(=O)C(C)Sc1nnc(-c2ccncc2)o1 (configuration not stated) | -6.28% | -8.81% | -0.71% |  | 1.64% | 0.1% | 99.4%
CCC(=O)N1CCc2cc(Br)cc(S(=O)(=O)NCc3ccco3)c21 | -4% | -12.8% | -5.07% |  | 1.7% | 1.85% | 96.8%
CCOC(=O)N1CCN(C(=O)CN(c2ccc(Cl)c(C(F)(F)F)c2)S(C)(=O)=O)CC1 | -5.69% | -17.2% | -4.27% |  | -0.06% | 3.68% | 90.3%
O=C(Nc1cccc(F)c1)Nc1ccccn1 | -10.9% | -7.43% | -3.54% |  | 0.385% | -0.16% | 88.1%
Cc1noc(C)c1C(=O)NCCCc1ccccc1 | -4.23% | -7.88% | -1.07% |  | 0.62% | 0.21% | 103%

SMILES | growth inhibition [1] | growth inhibition [2] | viability increase [3] | viability [4] | inhibition [5] | RAM network inhibition [6] | viability [7]
Cc1cc(C(=O)N2CCN(c3ccccn3)CC2)c(C)o1 | 9.65% | -7.73% | -5.92% |  | 0.945% | 4.2% | 96.3%
O=C1C=C(NCc2ccco2)CC(c2ccc(Cl)cc2)C1 (configuration not stated) | -7.5% | -22.3% | -2.53% |  | 1.2% | 3.64% | 66.6%
CCOc1ccc(-n2c(SCC(=O)Nc3cc(C)on3)nc3c([nH]c4ccccc43)c2=O)cc1 | -16.7% | -15.4% | -6.08% |  | 0.94% | 5.59% | 55.3%
COc1ccc(OC)c(NC(=O)C(CC(C)C)NC(=O)C2CCCCC2)c1 (configuration not stated) | -5.08% | 11.6% | -5.29% |  | 1.02% | 3.18% | 86%
CCOC(=O)c1ccc(NC(=O)N(CC)CC)cc1 | -7.39% | -1.5% | -0.97% |  | 0.865% | 2.51% | 97.4%
COc1ccc(CCNS(=O)(=O)c2ccc3c(c2)OCCO3)cc1OC | -9.32% | -3.31% | -1.53% |  | 3.12% | 1.02% | 89.9%
O=C(CN1CCN(c2ccccn2)CC1)N(c1ccccc1)c1ccc2ccccc2c1 | -6.17% | -0.835% | -1.57% |  | 2.88% | 5.32% | 69.9%
Cc1ccc(N(CC(=O)Nc2ccc(S(=O)(=O)N3CCOCC3)cc2)S(C)(=O)=O)cc1C | -6.29% | -5.42% | -4.96% |  | 0.84% | 2.67% | 84.2%
C#CCN1C(=O)C(O)(CC(=O)c2ccc3c(c2)OCCO3)c2ccccc21 (configuration not stated) | -19% | -18.4% | -2.81% |  | 0.74% | 6.75% | 49.2%
COc1ccc(CCNC(=O)CN(c2ccc(OC)c(OC)c2)S(C)(=O)=O)cc1OC | -1.96% | -7.65% | 0.32% |  | 0.98% | 1.49% | 106%
CCNc1nc(Oc2ccc(C(=O)OCC)cc2)nc(SC)n1 | -5.11% | 1.57% | -1.58% |  | 2.05% | 2.82% | 78.9%
CCOC(=O)N1CCN(C(=O)CS(=O)(=O)c2cn(Cc3ccccc3C)c3ccccc23)CC1 | -9.04% | -6% | -2.26% |  | 2.09% | 8.81% | 94%
CC1Cc2ccccc2N1Cc1nc2scc(-c3cccs3)c2c(=O)[nH]1 (configuration not stated) | 1.81% | 0.44% | -3.6% |  | 1.77% | 5.16% | 95.3%
CC(NC(=O)c1ccccc1O)c1ccccc1 (configuration not stated) | 0.015% | -2.42% | 0.41% |  | 0.1% | 0% | 94.1%
CN1CCN(C(=O)c2c(NC(=O)c3ccco3)sc3c2CCC(C(C)(C)C)C3)CC1 (configuration not stated) | -11.3% | 1.13% | -2.04% |  | -0.17% | 0.15% | 79.9%
CCC(=O)Nc1sc2c(c1C#N)CC(C)(C)NC2(C)C | -7.39% | -4.29% | 0.09% |  | 1.89% | 0.46% | 100%
COCCOC(=O)c1c(C)oc2ccc(OC(=O)c3cccs3)cc12 | -11.1% | -17% | 1.16% |  | 2.33% | 6.79% | 104%
O=C(CCCC(=O)N1CCCc2ccccc21)N1CCCc2ccccc21 | -8.11% | -5.5% | -4.74% |  | 2.04% | 1.5% | 95.3%
COC(=O)c1c(C)oc2cc(Br)c(OCC(=O)C(C)(C)C)cc12 | -9.2% | -14.9% | -2.86% |  | 1.84% | 3.84% | 90.9%
CC(Oc1ccc(Cl)cc1Cl)C(=O)NCc1ccncc1 (configuration not stated) | -10.3% | -7.06% | -4.17% |  | 1.26% | 1.89% | 89.1%
